# RAD52 inh = blocks human RAD52 DNA annealing. P43351. recombinant RAD52 DNA annealing, FRET fluorescence. inhibition, % at 18.7 µM. hit rate 0.46% among 360,000;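 active means every replicate showing at least 50% inhibition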
# Target sequence (P43351 whole entry, looked up): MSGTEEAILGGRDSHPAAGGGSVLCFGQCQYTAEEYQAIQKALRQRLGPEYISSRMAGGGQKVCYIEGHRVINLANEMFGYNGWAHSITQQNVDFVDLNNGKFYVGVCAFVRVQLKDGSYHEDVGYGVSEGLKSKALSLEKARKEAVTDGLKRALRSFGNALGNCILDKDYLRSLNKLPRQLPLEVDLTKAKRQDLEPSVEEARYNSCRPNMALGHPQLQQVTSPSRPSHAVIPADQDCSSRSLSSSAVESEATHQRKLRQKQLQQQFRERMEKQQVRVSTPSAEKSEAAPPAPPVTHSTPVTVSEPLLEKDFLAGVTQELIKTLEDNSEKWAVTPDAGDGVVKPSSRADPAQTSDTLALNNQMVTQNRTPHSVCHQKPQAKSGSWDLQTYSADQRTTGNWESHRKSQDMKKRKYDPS
# S100A4 MyoIIA = blocks human S100A4 binding to myosin IIA peptide; inhibition, % at 10.7 µM; hit rate 0.14% among 360,000; S100A4/TAMRA-MyoIIA peptide fluorescence polarization; P26447;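 active means mean inhibition of at least 70% across replicates, with every replicate also reaching that level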
# Target sequence (P26447 whole entry, looked up): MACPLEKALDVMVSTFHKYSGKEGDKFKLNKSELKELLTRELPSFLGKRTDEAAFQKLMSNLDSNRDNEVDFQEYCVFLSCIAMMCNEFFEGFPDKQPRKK
#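 System – human S100A4 monomer protein, biochemical binding assay · Buffer or medium – Calcium-containing HEPES buffer, pH 7.2 · Timing – 5 min between mix addition and reading · Also added – TAMRA-labelled myosin IIA heavy-chain peptide probe, 5 nM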
# MLL AF4-AF9 inh = blocks AF4 peptide binding to human AF9; P42568; AlphaScreen, biotin-AF4 peptide binding to FLAG-AF9; inhibition, % at 10 µM; hit rate 0.47% among 350,000;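 active means every replicate reaching a set inhibition limit, whatever the replicate mean, cut at about 25% in these data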
# INS-1E GSIS act = GLuc luminescence reporter in INS-1E cells, primary screen for activators of glucose-dependent secretion of insulin; INS-1E GLuc reporter insulin secretion, 2-3 h; activation, % at 16.6 µM; hit rate 0.61% among 370,000;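 active means lowest replicate activation of at least 40%, so every replicate reaches that level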
# ERAP1 HTS inh = blocks human ERAP1 aminopeptidase activity; inhibition, % at 10.7 µM; hit rate 0.15% among 340,000; AID 652197; Q9NZ08; recombinant ERAP1, Leu-AMC fluorescence, 60 min;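 active means mean replicate inhibition of at least 30%, or all replicates individually reaching that 30% level; inactive means mean below 30% and not every replicate reaching it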
# Numbers stand for hits; 0 = inactive; - = no result shown; + = active, no number; ! = not confirmed by another sample. In the library only some 1.5% were active in any assay of this set; here they are far more common.
SMILES,RAD52 inh,S100A4 MyoIIA,MLL AF4-AF9 inh,INS-1E GSIS act,ERAP1 HTS inh
C/C(=N\NC(=O)CC#N)c1cc2ccc(O)cc2oc1=O,0,0,0,0,80
CC(C)CC#Cc1ccc([C@H]2[C@H]3CN(C(=O)Cc4cccnc4)CC(=O)N3[C@H]2CO)cc1,0,106.8,-,0,0
Cc1cc2oc(=O)cc(CN3CCOCC3)c2c(C)c1Cl,0,0,0,41,0
COc1ccc2c3c(n(C)c2c1)[C@H](CO)NCC31CCN(S(=O)(=O)c2cccc(C)c2)CC1,55,0,0,0,0
COCC(=O)N1CC2(CCN(Cc3ccccc3Cl)CC2)c2c([nH]c3cc(OC)ccc23)[C@H]1CO,0,85,0,0,0
O=C(CSc1cccc2cccnc12)N/N=C/c1ccncc1,0,0,0,0,0
CO[C@@H](C(=O)N(C)C[C@@H]1OCc2ccccc2-c2c(n(C)c3ccccc23)C(=O)N([C@@H](C)CO)C[C@H]1C)c1ccccc1,-,-,-,0,-
O=C(N[C@@H]1CC[C@@H](CCNC(=O)C2CCCCC2)O[C@H]1CO)c1ccncc1,0,0,0,0,0
CCCC(=O)Nc1ccc2c(c1)C(=O)N(C)C[C@H](OC)[C@@H](C)CN(S(=O)(=O)c1cn(C)cn1)[C@H](C)CO2,0,0,0,0,0
CN1C(=O)c2cc(NC(=O)c3ccc(Cl)cc3)ccc2OC[C@@H]2O[C@@H](CC(=O)NCc3cccc(F)c3)CC[C@@H]21,0,0,0,0,0
CCOC(=O)c1nccnc1C(=O)Nc1cccc(C(F)(F)F)c1,0,0,0,0,0
CCCc1cc(=O)[nH]c2nnc(SCC(=O)N3CC(C)OC(C)C3)n12 (stereo not given),0,0,0,55.0,0
COc1cc(CN2[C@@H]3CNC[C@H]2C3c2ccc(/C=C/c3ccccc3)cc2)cc(OC)c1 (stereo not given in full),0,0,0,49!,-
COc1ccc(-c2csc(NC(=O)CCNC(=O)c3ccco3)n2)cc1OC,0,0,0,0,0
CCOc1ccc(CCNC(=O)COC(=O)COc2cc(C)cc(C)c2)cc1OCC,0,0,0,45,0
CCCCCc1cc(=O)oc2c(C(CCN3CCCCC3)c3ccc(OC)cc3)c(OC)cc(OC)c12 (stereo not given),0,0,0,-,0
COc1ccc2c3c(n(C)c2c1)[C@H](CO)NCC31CN(CC2CC2)C1,62,0,0,0,0
CCCN1C[C@H](C)[C@@H](OC)CN(C)C(=O)c2cc(NC(=O)NC3CCCC3)ccc2OC[C@H]1C,-,-,-,0,-
c1ccc(CN2CCC(=NNc3nc4ccccc4[nH]3)CC2)cc1,0,0,34.1,0,0
O=C1CC(Sc2nnc(-c3ccccc3)o2)C(=O)N1c1ccccc1 (stereo not given),-,-,-,86,-
COc1ccc(-c2cnnn2-c2ccc(NC(=O)c3ccc(S(=O)(=O)N4CCCCC4)cc3)cc2)cc1OC,0,0,0,0,0
N#CCCn1c2ccccc2c2nc3ccccc3nc21,-,-,-,40.9,-
CCCC(=O)Nc1ccc2c(c1)OC[C@H](C)N(CCC(F)(F)F)C[C@H](C)[C@@H](OC)CN(C)C2=O,0,131.2,0,0,0
C[C@H]1CN([C@@H](C)CO)C(=O)Cc2cc(NC(=O)c3ccncc3)ccc2O[C@H]1CN(C)S(C)(=O)=O,0,0,0,0,0
O=C(c1ccccc1)N1CC(=O)N2[C@@H](CO)[C@H](c3ccc(/C=C/c4ccccc4)cc3)[C@@H]2C1,-,-,-,0,-
SMILES,RAD52 inh,S100A4 MyoIIA,MLL AF4-AF9 inh,INS-1E GSIS act,ERAP1 HTS inh
C[C@@H]1CN([C@@H](C)CO)C(=O)c2cc(NC(=O)Nc3ccc4c(c3)OCO4)ccc2O[C@@H]1CN(C)Cc1ccccc1,0,0,0,0,0
COc1ccc(-c2nc(CCNC(=O)c3ccco3)cs2)cc1OC,0,0,0,89,0
Cc1ccc(S(=O)(=O)/N=C2\CN(C)C(=O)N2C)cc1,0,0,0,45,0
O=C(Nc1ccc(NC(=O)c2cccs2)cc1)c1ccc(Br)o1,-,-,-,45,-
Oc1cccc(/C=C/c2ccc3cccc(O)c3n2)c1,0,0,0,0,0
Cc1cccc(C(=O)NNC(=O)c2ccc(-c3ccccc3)cc2)c1,-,-,-,99,-
CNC[C@H](CC1CCCCC1)NC[C@H](Cc1ccccc1)NCCC12CC3CC(CC(C3)C1)C2,0,0,40,649,0
CCCC(=O)Nc1ccc2c(c1)OC[C@@H](C)N(CCC(F)(F)F)C[C@H](C)[C@H](OC)CN(C)C2=O,0,0,0,0,0
CC1(C)C[C@H](O)[C@]2(CO)[C@H](O)C[C@]3(C)C(=CCC4[C@@]5(C)CC[C@H](O)C(C)(C)C5CC[C@]43C)[C@@H]2C1 (stereo not given in full),0,0,46,0,0
Cc1ccc(S(=O)(=O)NCc2ccccc2)cc1C(=O)NCC1CCCO1 (stereo not given),0,+,0,0,0
Oc1ccc(/C=N/N=C/c2ccc(O)c(O)c2)cc1O,0,0,0,0,0
Cc1nn(-c2ccccc2)c(C)c1C(=O)Nc1ccc(N2CCOCC2)cc1,0,0,0,0,0
CC(C)(C)c1ccc(C#C[C@@H]2C=C[C@H]3OC(=O)CC/C=C/CCC(=O)OC[C@H]3O2)cc1,0,0,0,95,0
COc1ccc(/C=C2\SC(N3CCCCC3)=NC2=O)cc1OC,0,0,0,66,0
CCc1ccc(CNc2ccc3c(c2)ncn3C(C)(C)C)cc1,0,0,0,0,0
CNC[C@H]1Oc2ccc(NC(C)=O)cc2CC(=O)N(C)C[C@@H]1C,-,-,-,0,-
COc1ccc(NC(=O)Nc2ccc3c(c2)[C@@H]2C[C@H](CC(=O)NC4CCCCC4)O[C@H](CO)[C@@H]2O3)cc1,0,0,0,0,0
COc1ccc(NC(=O)N[C@@H]2CC[C@H](CCNC(=O)c3cc(Cl)cc(Cl)c3)O[C@H]2CO)cc1,0,0,0,0,0
CN1C(=S)N(c2ccccc2)C(=O)/C1=C/c1ccco1,-,-,-,0,-
CC(C)C#Cc1cnc2c(c1)C(=O)N([C@@H](C)CO)C[C@@H](C)[C@H](CN(C)Cc1ccccn1)O2,0,0,0,0,0
Cn1cnc([N+](=O)[O-])c1S(=O)(=O)c1ccc(Cl)cc1,0,0,0,82,0
CCCCCc1cc(=O)oc2c(C(CCN3CCCC(C)C3)c3ccc(OC)cc3)c(OC)cc(OC)c12 (stereo not given),0,0,0,339,0
COc1ccc2c3c(n(C)c2c1)[C@H](CO)N(C(=O)c1ccccc1)CC31CCN(C(C)=O)CC1,0,0,0,0,0
C[C@@H]1CN([C@H](C)CO)C(=O)Cc2cc(N(C)C)ccc2O[C@H]1CN(C)Cc1ccccc1,0,0,0,0,0
COc1ccccc1NC(=O)N1CC(=O)N2[C@H](C1)[C@H](c1ccc(C#CCC(C)C)cc1)[C@@H]2CO,-,-,-,0,-
COc1cccc(C#Cc2ccc3c(c2)[C@H]2[C@H](CCN2C(=O)c2ccc4c(c2)OCO4)[C@H](CO)N3)c1,0,0,0,-,0

# Source: PubChem BioAssay
